High-throughput results: PubChem BioAssay, several laboratories
In the library only some 1.8% were active in any assay of this set; here they are far more common.
CASP6 VEID inh = blocks human caspase-6 cleavage activity | P55212 | purified caspase-6, Z-VEID-R110 cleavage fluorescence | inhibition, % at 12.5 µM | 350,000 tested, 0.53% active;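 active = mean inhibition across replicates at least about 35%, with every replicate also reaching that limit, limit read from the data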;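 also: 0% = median of neutral control wells and 100% = no fluorescence left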
Target sequence (P55212 24-179 limits assumed): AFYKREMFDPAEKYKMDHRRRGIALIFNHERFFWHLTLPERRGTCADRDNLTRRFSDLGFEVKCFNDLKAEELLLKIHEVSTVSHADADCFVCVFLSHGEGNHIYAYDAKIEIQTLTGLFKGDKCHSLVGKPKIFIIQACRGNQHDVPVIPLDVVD
Target sequence (P55212 194-293 limits assumed): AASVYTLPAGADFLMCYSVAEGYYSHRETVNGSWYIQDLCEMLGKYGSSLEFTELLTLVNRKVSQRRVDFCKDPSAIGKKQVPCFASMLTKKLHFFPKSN
LEDGF integ inh = blocks HIV-1 LEDGF/p75-dependent DNA integration. TR-FRET IN-LEDGF/p75 DNA integration, Eu/Cy5. inhibition, % at 3.7 µM. 370,000 tested, 0.64% active. AID 743269;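 active = inhibition above the screen-wide mean plus 3 SD, cut at about 13% in these data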;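 also: signal is the Cy5 over europium emission ratio at 671 and 618 nm; 0% = plate median of compound wells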
NSD2 inh = blocks human histone methyltransferase NSD2. inhibition, % at 12.5 µM. O96028. 310,000 tested, 0.54% active. NSD2 peptide methylation, AlphaScreen, 120 min; in the data active = inhibition above about 50%
MBD2 DNA inh = inhibitors of human MBD2 binding to methylated oligonucleotide; AID 686964; inhibition, % at 4.4 µM; Q9UBB5; TR-FRET; 370,000 tested, 0.31% active; in the data active = inhibition above about 13%
Target sequence (Q9UBB5 whole entry, looked up): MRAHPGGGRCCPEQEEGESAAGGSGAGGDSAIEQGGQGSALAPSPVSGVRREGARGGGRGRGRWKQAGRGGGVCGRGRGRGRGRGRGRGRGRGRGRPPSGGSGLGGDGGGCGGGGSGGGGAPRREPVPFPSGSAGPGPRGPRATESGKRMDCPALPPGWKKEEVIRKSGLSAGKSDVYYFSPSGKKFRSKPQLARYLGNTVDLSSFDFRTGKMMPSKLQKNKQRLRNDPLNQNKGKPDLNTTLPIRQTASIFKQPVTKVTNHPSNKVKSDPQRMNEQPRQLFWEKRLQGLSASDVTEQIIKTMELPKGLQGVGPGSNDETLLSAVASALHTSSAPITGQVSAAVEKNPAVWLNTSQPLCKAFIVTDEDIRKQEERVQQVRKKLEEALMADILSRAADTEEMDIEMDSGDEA
UHRF1 binding = blocks human UHRF1 binding to methylated DNA. Q96T88. UHRF1 binding to methylated oligo, TR-FRET. inhibition, % at 4.4 µM. 370,000 tested, 0.75% active; in the data active = inhibition above about 21%;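 also: UHRF1 SRA domain binding a hemimethylated CpG hairpin DNA probe; 0% = median of test compound wells and 100% = reference inhibitor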
TDP2 absorb = blocks human TDP2 phosphodiesterase activity; O95551; recombinant TDP2, T5PNP hydrolysis, p-nitrophenol absorbance 415 nm; inhibition, % at 12.8 µM; 370,000 tested, 0.34% active; AID 720702;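 active = inhibition above the mean of all tested compounds plus 3 SD, set per campaign, cut at about 25% in these data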;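 also: 0% = DMSO with enzyme and 100% = buffer with substrate but no TDP2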
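System – recombinant human TDP2 · Quantity – TDP2 enzyme at 120 nM final · Doses – single concentration, 12.8 µM nominal, with 1% DMSO · Incubation – 2 h at 37 °C · Measured by – epi absorbance of p-nitrophenol freed from T5PNP by hydrolysis · Read-out – % inhibition relative to enzyme-containing and enzyme-free wells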
* hit, by the source's call; nt = not tested or not shown.

SMILES	CASP6 VEID inh	LEDGF integ inh	NSD2 inh	MBD2 DNA inh	UHRF1 binding	TDP2 absorb
CN1C(C(=O)NCc2cccc(C(F)(F)F)c2)CC2Cn3c(nc4cc5ccccc5cc43)C21 (centres undefined)	-1.1	-1.1	nt	-3.2	-0.9	-2.0
O=C(Nc1cccc2nsnc12)c1cccnc1	3.3	-3.9	1.4	0.8	55.1*	0.5
Cn1c(=O)c2c(ncn2CC(=O)OCC(=O)c2ccc(OC(F)F)cc2OC(F)F)n(C)c1=O	54.6*	-0.7	-1.2	-6.7	-0.4	3.5
CC=Cc1ccc2n(c1=O)C[C@@H]1[C@@H](CO)[C@H](C(=O)NCCc3ccncc3)N(Cc3cncnc3)[C@H]21 (mixture of isomers)	1.1	nt	nt	nt	nt	nt
O=C(Nc1ccccc1F)c1coc(=O)c(Br)c1	74.0*	1.8	2.2	1.3	1.7	13.8
Cc1noc(C)c1NC(=O)N[C@H]1CC[C@@H](CCNC(=O)C2CCCCC2)O[C@H]1CO	2.3	nt	nt	nt	nt	nt
O=C(C[C@@H]1C[C@H]2c3cc(NC(=O)NC4CCCC4)ccc3O[C@H]2[C@H](CO)O1)NCc1ccc(Oc2ccccc2)cc1	0.8	nt	nt	nt	nt	nt
CCOc1cc(C2C(C#N)=C(N)Oc3n[nH]c(CC)c32)ccc1OCCN1CCOCC1 (centres undefined)	nt	-1.2	1.8	5.2	22.0*	-8.3
COCC(=O)N(C)C[C@H]1Oc2cc(C#CCN(C)C)ccc2S(=O)(=O)N([C@@H](C)CO)C[C@@H]1C	-1.2	nt	nt	nt	nt	nt
Cc1ccc(C)c(C(C)NC(=O)c2ccccc2Br)c1 (centres undefined)	-2.1	-3.1	-2.3	0.0	21.6*	-4.9
COc1ccccc1NC(=O)COC(=O)c1cc([N+](=O)[O-])ccc1N1CCCC1	4.7	0.0	25.0	-1.8	35.4*	3.8
O=C(Nc1cccc(C(F)(F)F)c1)c1cccc(NS(=O)(=O)c2ccc(O)c(C(=O)O)c2)c1	38.8*	2.3	5.2	2.8	-2.3	12.9
O=c1cc(-c2ccccc2)[nH]c2ccc(F)cc12	-2.6	4.6	nt	7.9	6.0	-5.4
CCOc1ccccc1OCC(=O)Nc1cc(S(=O)(=O)N2CCCCC2)ccc1N1CCN(CC)CC1	3.2	0.6	4.9	2.1	-2.0	-3.6
Cc1cc(NC(=O)CSCc2ccc([N+](=O)[O-])cc2)no1	0.0	2.4	142.7*	-4.6	-1.3	11.5
COc1ccc(C(C)NC(=O)c2ccccc2Br)cc1OC (centres undefined)	-2.0	-1.5	-4.0	-3.4	-1.3	2.3
Cc1cc(Cl)ccc1NNC(N)=S	-4.5	1.5	2.5	6.8	21.5*	-3.4
Cc1cccc(Nc2ncnc3onc(-c4ccc(F)cc4)c23)c1C	0.1	-0.4	nt	-5.4	-1.0	-7.0
COc1ccc(NC(=S)N2CCC(C(=O)c3ccc(C)cc3)CC2)c(OC)c1	-0.4	-7.7	1.7	2.2	25.5*	1.2
CN1CC(=O)N2Cc3[nH]c4ccccc4c3C[C@H]2C1=O	45.3*	-4.2	-1.6	0.0	2.2	9.7
C[C@H](NC(=O)[C@@H]1[C@@H](CO)[C@@H]2Cn3c(ccc(-c4ccccc4)c3=O)[C@H]1N2C)c1ccccc1	-0.5	nt	nt	nt	nt	nt
O=C(NCC(c1ccco1)N1CCc2ccccc21)c1ccc([N+](=O)[O-])cc1 (centres undefined)	71.9*	-1.8	-1.0	-3.6	-0.2	3.2
Cc1ccc(C)c(/C=C(\C(=O)O)c2ccc(S(=O)(=O)N3CCCCC3)s2)c1	37.4*	1.2	-0.6	1.1	-1.2	7.6
C=CCOc1cccn2c(N(C=O)Cc3ccccc3)c(CC)nc12	36.8*	-3.1	0.5	2.8	0.1	6.8
CCOC(=O)COc1cnc2ccccc2n1	-0.9	2.2	-2.2	7.4	22.0*	2.9
SMILES	CASP6 VEID inh	LEDGF integ inh	NSD2 inh	MBD2 DNA inh	UHRF1 binding	TDP2 absorb
COCCNC(=O)C[C@@H]1CC[C@@H]2[C@H](COC[C@@H](O)CN2Cc2cccc(-c3ccncc3)c2)O1	0.1	nt	nt	nt	nt	nt
COc1cc2c(cc1OC)CN(C(=O)c1cc(COc3ccccc3SC)on1)CC2	-3.1	0.2	8.4	-1.9	-0.9	2.3
CCOc1ccccc1CNc1ccc(O)cc1	0.3	25.3*	nt	6.9	16.7	25.8*
CCOC(=O)c1ccccc1OC(=O)CS(=O)c1ccccc1[N+](=O)[O-] (centres undefined)	-0.3	-1.3	3.3	-1.6	2.8	-0.4
Cc1ccc(C)c(NC(=O)CN(C)S(=O)(=O)c2cccc3cccnc23)c1	-3.6	-2.1	-8.1	13.1	26.6*	-14.2
COc1ccc(CN2CC(C(=O)NCCCN3CCCCCC3)CC2=O)cc1 (centres undefined)	nt	1.1	4.4	-2.8	1.0	0.8
O=C(COC(=O)c1ccc(S(=O)(=O)NCc2ccco2)cc1)Nc1ccccc1	2.4	1.6	0.9	1.4	-2.2	1.8
O=C1/C(=C\c2ccco2)SC(=S)N1c1ccc(O)cc1	37.7*	11.1	10.1	8.2	5.3	8.2
O=C(O)c1ccc2c3c(cccc13)C(=O)N(c1ccccc1)C2=O	50.3*	5.0	31.1	6.5	14.8	11.2
O=C(Nc1ccccc1)N[C@@H]1CC[C@H](CCNS(=O)(=O)c2cccc(F)c2)O[C@@H]1CO	-1.8	nt	nt	nt	nt	nt
COCC#Cc1cnc2c(c1)C(=O)N([C@H](C)CO)C[C@H](C)[C@@H](CN(C)C(=O)C1CCCCC1)O2	-0.1	nt	nt	nt	nt	nt
Cc1noc(C)c1NC(=O)Nc1ccc2c(c1)CC(=O)N([C@H](C)CO)C[C@H](C)[C@H](CN(C)S(=O)(=O)c1ccc(F)cc1)O2	1.4	nt	nt	nt	nt	nt
CCN(CC)c1ccc(N=Cc2ccccc2[N+](=O)[O-])cc1	-3.0	15.1*	nt	-8.9	-4.2	9.8
CCCCN1CC(=O)N2Cc3[nH]c4ccccc4c3C[C@H]2C1=O	5.0	-2.0	30.1	8.7	1.9	-9.8
C/C(=N/NC(=O)CSc1nc2ccccc2n1C)c1ccco1	-0.1	0.6	2.1	-5.2	83.0*	5.9
CO[C@@H]1CN(C)C(=O)c2ccc(NC(C)=O)cc2OC[C@H](C)N(Cc2ccncc2)C[C@@H]1C	-1.3	nt	nt	nt	nt	nt
O=C(NC12CC3CC(CC(C3)C1)C2)c1ccc(-c2cccc(Cl)c2)o1	nt	1.8	3.2	8.2	21.4*	-2.0
O=CNCC(=O)NC1CCCCCC1	-0.4	3.4	nt	-2.9	23.8*	-8.8
CCCNC(=O)N1CC2(CCN(CC3CCCC3)CC2)c2c(n(C)c3cc(OC)ccc23)[C@@H]1CO	3.4	nt	nt	nt	nt	nt
CCNC(=O)C[C@@H]1CC[C@@H]2[C@@H](COc3ccc(NC(=O)c4ccc(C(F)(F)F)cc4)cc3C(=O)N2C)O1	2.4	nt	nt	nt	nt	nt
COc1cc(OC)c(C2CC(=O)N3CN(C)CSC3=C2C#N)cc1OC (centres undefined)	3.0	2.1	nt	0.8	-2.2	1.1
Cc1noc(C)c1S(=O)(=O)Nc1ccc2c(c1)CC(=O)N([C@H](C)CO)C[C@@H](C)[C@H](CN(C)Cc1ccc(Cl)c(Cl)c1)O2	-1.7	nt	nt	nt	nt	nt
